{"source": "paper PMC2743929", "about": "(Cell calcium, 2009)", "key": {"[1]": {"details": "low to moderate affinity Ca2+ dye; stated property, no reference given; cited from earlier work"}, "[2]": {"system": "ASI(+)RyR1-expressing dyspedic myotubes", "test": "Intracellular Ca2+ measurement", "format": "cell-based, mice", "details": "500μM, 45s application (Fig. 2)", "how_it_was_run": "(§1)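 RyR1-null mouse myotubes in primary culture; nuclear cDNA injection where applicable, expressing cells marked by co-injected cherry red cDNA (0.005μg/μl). Loaded 25min at room temperature with 5μM fura-FF AM in HEPES Ringer's, pH7.4. Ratio 340/380nm (510nm emission) every 350ms. Sequence: 500μM 4-cmc for 45s, 60s wash, zero-Ca²⁺ ICE for 120s, then 10mM Ca²⁺ plus 10μM ionomycin. Peak responses compared by ANOVA/Dunnett's test.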"}, "[3]": {"system": "ASI(-)RyR1-expressing dyspedic myotubes", "test": "Intracellular Ca2+ measurement", "format": "cell-based, mice", "details": "500μM, 45s application (Fig. 2)", "how_it_was_run": "as §1"}, "[4]": {"system": "non-expressing dyspedic (RyR1-null) myotubes", "test": "Intracellular Ca2+ measurement", "format": "cell-based, mice", "details": "500μM (Fig. 2B)", "how_it_was_run": "as §1"}, "[5]": {"system": "native skeletal muscle RyR1", "test": "[3H]ryanodine binding to SR vesicles", "format": "biochemical", "details": "for Ryanodine binding: mean ±SEM, SEM"}, "[6]": {"system": "native skeletal muscle RyR1", "test": "Ca2+ release from SR vesicles", "format": "biochemical", "how_it_was_run": "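SR vesicles in 100mM KH₂PO₄ (pH7), 4mM MgCl₂, 1mM Na₂ATP, 0.5mM antipyrylazo III; extravesicular Ca²⁺ followed as OD at 710nm. Additions in sequence: 1μM thapsigargin, then peptide, then 5μM ruthenium red, then 1.5μg/ml A23187. n=3; paired or unpaired Student's t-test, P<0.05.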"}, "[7]": {"system": "native RyR1", "test": "Single channel recording in lipid bilayers", "format": "biochemical", "details": "for effect on RyR1 channel activity (open probability), in words: n=3 (Fig. 6)", "how_it_was_run": "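Native RyR1 vesicles fused into lipid bilayers. After incorporation, cis contained 230mM CsCH₃O₃S, 20mM CsCl, 10mM TES, 500mM mannitol, 100μM free Ca²⁺, pH7.4; trans was made symmetrical at 230mM CsCH₃O₃S. Potential alternated between -40 and +40mV every 30s. Open probability from one to two 30s periods, with threshold ~20% of maximal conductance. Control, then 100μM peptide; n=3.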"}, "[8]": {"details": "substance alone, 10μM Ca2+, versus control, n=3 (Fig. 5A, 7)"}}, "data": [{"compound": "CC(=O)OCOC(=O)CN(CC(=O)OCOC(C)=O)c1cc2oc(-c3ncc(C(=O)OCOC(C)=O)o3)cc2cc1OCCOc1c(N(CC(=O)OCOC(C)=O)CC(=O)OCOC(C)=O)ccc(F)c1F", "note": "[fura-FF]", "values": [{"measurement": "Kd", "setting": "[1]", "value": 5.5, "unit": "µM"}]}, {"compound": "Cc1cc(O)ccc1Cl", "note": "[4-cmc, 4-chloro-m-cresol]", "values": [{"measurement": "effect on intracellular Ca2+, in words", "setting": "[2]", "value": "rapid increase"}, {"measurement": "effect on intracellular Ca2+, in words", "setting": "[3]", "value": "rapid increase"}, {"measurement": "effect on intracellular Ca2+, in words", "setting": "[4]", "value": "not in non-expressing dyspedic myotubes"}]}, {"compound": "^3471TADSKSKMAK-----------SGGSDQERTAAKLRG^3500 [ASI(mutant)]", "values": [{"measurement": "effect on [3H]ryanodine binding, in words", "setting": "[5]; [8]", "value": "only marginally increased"}, {"measurement": "effect on Ca2+ release from SR vesicles, in words", "setting": "[6]; 10μM peptide, n=3 (Fig. 5E)", "value": "did not increase"}, {"measurement": "effect on initial Ca2+ release from SR vesicles, in words", "setting": "[6]; 100μM peptide, n=3 (Fig. 5C-E)", "value": "small increase"}, {"measurement": "effect on channel activity, in words", "setting": "[7]; data not shown", "value": "no effect"}]}, {"compound": "^3471TADSKSKMAK-----------SGGSDQERTKKKRRG^3500 [ASI(-)]", "values": [{"measurement": "effect on [3H]ryanodine binding if channels first activated by 100μM peptide A, in words", "setting": "[5]; 10μM Ca2+, competition (Fig. 7A&B)", "value": "failed to significantly increase"}, {"measurement": "[3H]ryanodine binding achievable", "setting": "[5]; 10μM caffeine plus 100μM peptide, 10μM Ca2+ (Fig. 7C)", "value": "> 250", "unit": "% control"}, {"measurement": "effect on [3H]ryanodine binding, in words", "setting": "[5]; 100μM peptide, [Ca2+] ≥10μM, n=3 (Fig. 8A)", "value": "significantly increased"}, {"measurement": "Ryanodine binding", "setting": "[5]; 500μM ASI(-) plus 100μM DP4", "value": "339±32", "unit": "% control"}, {"measurement": "Ryanodine binding", "setting": "[5]; 500μM peptide alone, SR vesicles, 37°C, 15nM [3H]ryanodine", "value": "190±1 % of control"}, {"measurement": "effect on [3H]ryanodine binding, in words", "setting": "[5]; [8]", "value": "significantly increased"}, {"measurement": "effect on Ca2+ release from SR vesicles, in words", "setting": "[6]; initial rate, peptide minus thapsigargin, n=3 (Fig. 5B&E)", "value": "significantly increased"}, {"measurement": "effect on RyR1 channel activity (open probability), in words", "setting": "[7]; +40mV, 100μM peptide", "value": "significant inhibition"}, {"measurement": "effect on RyR1 channel activity (open probability), in words", "setting": "[7]; -40mV", "value": "significant activation"}]}, {"compound": "Cn1c(=O)c2c(ncn2C)n(C)c1=O", "note": "[Caffeine, caffeine, reference compound]", "values": [{"measurement": "effect on [3H]ryanodine binding, in words", "setting": "[5]; [8]", "value": "significantly increases"}]}]}
